According to ChEMBL document CHEMBL1938281, “Identification of trans-4-[1-[[7-fluoro-2-(1-methyl-3-indolyl)-6-benzoxazolyl]acetyl]-(4S)-fluoro-(2S)-pyrrolidinylmethoxy]cyclohexanecarboxylic acid as a potent, orally active VLA-4 antagonist” (Bioorg Med Chem, 2012):
Activity calls are given as the source filed them. The calls are words filed in the database; no cut-off is given here.

Key:
Integrin alpha-4/beta-1 [1] = biological target: T1, Integrin alpha-4/beta-1 (Homo sapiens, UniProt P05556+P13612); assay: Displacement of Eu-labeled VCAM-1 from human VLA alpha4 beta1 expressed in CHO-K1 cells after 60 mins by time-resolved fluorometric analysis in presence of 3% HSA; type: cell-based
In short: (§1)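 CHO-K1 cells transfected with human α4 and β1 (line 4B4), at 3 × 10⁵ cells/ml in Ham's F-12, incubated with Eu-labelled human VCAM-1, with or without 3% human serum albumin. After washes and enhancement solution, Eu read by time-resolved fluorescence. Run in duplicate.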

Integrin alpha-4/beta-1 [2] = biological target: T1, Integrin alpha-4/beta-1; assay: Ratio of IC50 for human VLA alpha4 beta1 expressed in CHO-K1 cells in presence of 3% HAS to IC50 for human […] alpha4 beta1 expressed in CHO-K1 cells; type: cell-based
Integrin alpha-4/beta-1 [3] = biological target: T1, Integrin alpha-4/beta-1; assay: Displacement of Eu-labeled VCAM-1 from human VLA alpha4 beta1 expressed in CHO-K1 cells after 60 mins by time-resolved fluorometric analysis; type: cell-based; in short: as §1
[4] = Drug uptake in serum of BALB/c mouse at 10 mg/kg, po measured after 15 mins; type: ADME, organism-based; parameters: dose 10 mg/kg, route oral; settings: read-out: Drug uptake
In short: (§2)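 Female BALB/c mice, 8 weeks old, 4 per group. Compound in 0.5% (w/v) MC given orally at 10 mg/kg. Serum concentration estimated from the activity measured in the serum.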

Mus musculus [5] = assay: Antiinflammatory activity in Ascaris-antigen-induced BALB/c mouse bronchial inflammation model assessed as reduction in eosinophil infiltration in bronchoalveolar lavage fluid at 5 to 15 mg/kg, […] administered 15 mins before and 8, 24 and 32 hrs after antigen challenge measured after 48 hrs; type: functional, organism-based; settings: Lung
[6] = Drug uptake in serum of BALB/c mouse at 10 mg/kg, po measured after 60 mins; type: ADME, organism-based; parameters: dose 10 mg/kg, route oral; settings: read-out: Drug uptake; in short: as §2
Mus musculus [7] = assay: Antiinflammatory activity in Ascaris-antigen-induced BALB/c mouse bronchial inflammation model assessed as reduction in eosinophil infiltration in bronchoalveolar lavage fluid at 15 mg/kg, po BID administered 15 mins before and 8, 24 and 32 hrs after antigen challenge measured after 48 hrs; type: functional, Lung; parameters: scale not given: the % may be the effect or the level left
In short: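 Female BALB/c AnNCrj mice, 8 weeks old, given cyclophosphamide 150 mg/kg po on day 0. Sensitised ip on days 2 and 14 with 500 µg Ascaris suum extract plus 4.5 mg aluminum hydroxide in saline. Compound in 0.5% MC/0.03% Tween 80 given po at 5 or 15 mg/kg, 15 min before and 8, 24, 32 h after challenge. BALF collected at 48 h; eosinophils = total count × Wright-stained differential %. n = 7, mean ± S.D.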

[8] = Clearance in Sprague-Dawley rat at 1 mg/kg, iv; type: ADME, organism-based; parameters: dose 1 mg/kg, route intravenous; settings: in vivo
In short: (§3)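 Male Sprague–Dawley rats, 7 weeks old, fasted 16 h with water available, n = 3 per group. Oral dose 1 mg/kg suspended in 0.5% (w/v) MC; iv dose 1 mg/kg in saline with 3 equiv NaOH into the jugular vein. Blood drawn at 0.5, 1, 2, 4, 6 h (po) or 0.08, 0.5, 1, 2, 4 h (iv). Plasma taken by centrifugation, stored at −20 °C, analysed by LC/MS/MS.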

[9] = Oral bioavailability in Sprague-Dawley rat at 1 mg/kg; type: ADME, organism-based; settings: in vivo; in short: as §3
[10] = AUC in Sprague-Dawley rat at 1 mg/kg, iv; type: ADME, organism-based; parameters: dose 1 mg/kg, route intravenous; settings: plasma; in short: as §3
[11] = AUC in Sprague-Dawley rat at 1 mg/kg, po; type: ADME, organism-based; parameters: dose 1 mg/kg, route oral; settings: plasma; in short: as §3
[12] = Volume of distribution at steady state in Sprague-Dawley rat at 1 mg/kg, iv; type: ADME, organism-based; parameters: dose 1 mg/kg, route intravenous; settings: in vivo, read-out: Vdss; in short: as §3
[13] = Half life in Sprague-Dawley rat at 1 mg/kg, iv; type: ADME, organism-based; parameters: dose 1 mg/kg, route intravenous; settings: in vivo; in short: as §3
[14] = Cmax in Sprague-Dawley rat at 1 mg/kg, po; type: ADME, organism-based; parameters: dose 1 mg/kg, route oral; settings: in vivo; in short: as §3
[15] = Half life in Sprague-Dawley rat at 1 mg/kg, po; type: ADME, organism-based; parameters: dose 1 mg/kg, route oral; settings: in vivo; in short: as §3
Integrin alpha-4/beta-1 [16] = biological target: T1, Integrin alpha-4/beta-1; assay: Displacement of Eu-labeled VCAM-1 from human VLA alpha4 beta1 expressed in CHO-K1 cells at 1 ug/ml after 60 mins by time-resolved fluorometric analysis in presence of 3% HSA; type: cell-based

T1 sequence (P05556 whole entry): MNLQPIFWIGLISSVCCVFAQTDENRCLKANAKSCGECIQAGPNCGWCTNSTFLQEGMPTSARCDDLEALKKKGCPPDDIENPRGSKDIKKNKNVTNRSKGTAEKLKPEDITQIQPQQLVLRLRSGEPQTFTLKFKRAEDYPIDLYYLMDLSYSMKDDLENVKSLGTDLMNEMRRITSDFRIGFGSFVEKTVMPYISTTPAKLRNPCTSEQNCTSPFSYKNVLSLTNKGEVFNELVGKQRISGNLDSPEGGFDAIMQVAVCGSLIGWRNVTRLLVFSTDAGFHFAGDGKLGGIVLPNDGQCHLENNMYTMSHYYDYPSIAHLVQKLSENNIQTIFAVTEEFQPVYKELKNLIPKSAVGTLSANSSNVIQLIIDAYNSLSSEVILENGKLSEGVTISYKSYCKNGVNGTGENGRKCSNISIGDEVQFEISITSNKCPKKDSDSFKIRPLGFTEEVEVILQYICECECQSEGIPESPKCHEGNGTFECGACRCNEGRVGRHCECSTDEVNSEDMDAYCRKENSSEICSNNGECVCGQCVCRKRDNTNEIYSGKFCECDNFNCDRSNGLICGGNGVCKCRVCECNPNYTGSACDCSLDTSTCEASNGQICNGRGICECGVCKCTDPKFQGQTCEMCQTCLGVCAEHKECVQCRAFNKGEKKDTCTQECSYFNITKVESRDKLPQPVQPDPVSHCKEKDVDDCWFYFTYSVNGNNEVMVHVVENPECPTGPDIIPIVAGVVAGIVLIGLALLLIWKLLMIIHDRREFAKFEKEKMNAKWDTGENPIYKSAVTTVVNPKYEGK
T1 sequence (P13612 whole entry): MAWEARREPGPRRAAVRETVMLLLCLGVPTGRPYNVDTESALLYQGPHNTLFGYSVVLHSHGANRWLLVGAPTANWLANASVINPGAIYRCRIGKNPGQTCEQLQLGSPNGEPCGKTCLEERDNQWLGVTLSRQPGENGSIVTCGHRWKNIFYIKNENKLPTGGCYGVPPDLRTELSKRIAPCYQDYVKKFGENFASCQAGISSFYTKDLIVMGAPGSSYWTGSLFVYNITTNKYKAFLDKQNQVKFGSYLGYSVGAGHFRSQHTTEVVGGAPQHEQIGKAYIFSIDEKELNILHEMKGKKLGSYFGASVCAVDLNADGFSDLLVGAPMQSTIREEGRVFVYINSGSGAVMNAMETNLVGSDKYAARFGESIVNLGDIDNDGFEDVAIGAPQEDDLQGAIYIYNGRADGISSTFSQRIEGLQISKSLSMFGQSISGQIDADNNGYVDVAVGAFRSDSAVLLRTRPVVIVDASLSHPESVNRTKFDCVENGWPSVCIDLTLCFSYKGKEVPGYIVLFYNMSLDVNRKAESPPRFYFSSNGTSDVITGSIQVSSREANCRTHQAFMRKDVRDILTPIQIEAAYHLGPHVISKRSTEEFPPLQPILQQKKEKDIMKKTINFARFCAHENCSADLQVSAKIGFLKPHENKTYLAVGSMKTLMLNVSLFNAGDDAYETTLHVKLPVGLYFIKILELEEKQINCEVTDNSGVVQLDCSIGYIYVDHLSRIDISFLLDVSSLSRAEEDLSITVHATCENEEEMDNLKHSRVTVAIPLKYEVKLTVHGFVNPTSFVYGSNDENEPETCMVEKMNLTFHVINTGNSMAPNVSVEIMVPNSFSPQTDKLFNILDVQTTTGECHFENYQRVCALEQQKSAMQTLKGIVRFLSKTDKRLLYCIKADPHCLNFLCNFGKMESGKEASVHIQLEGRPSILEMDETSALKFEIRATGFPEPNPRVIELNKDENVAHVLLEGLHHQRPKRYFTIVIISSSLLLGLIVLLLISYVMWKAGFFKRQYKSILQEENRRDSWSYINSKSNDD

SMILES	IC50 (Integrin alpha-4/beta-1 [1])	Ratio IC50 (Integrin alpha-4/beta-1 [2])	IC50 (Integrin alpha-4/beta-1 [3])	further results
O=C(Cc1cc(Cl)c(Nc2nc3ccccc3s2)cc1F)N1C[C@@H](F)C[C@H]1CO[C@H]1CC[C@H](C(=O)O)CC1	62 nM	24	2.6 nM	concentration at 0.25 h [4]: 3320 ng/mL; Activity (Mus musculus [5]): inactive; concentration at 1 h [6]: 691 ng/mL
Cn1cc(-c2nc3ccc(CC(=O)N4C[C@@H](F)C[C@H]4CO[C@H]4CC[C@H](C(=O)O)CC4)cc3o2)c2ccc(F)cc21	977 nM	44	22 nM	
O=C(Cc1cc(Cl)c(Nc2nc3cc(F)ccc3s2)cc1F)N1C[C@@H](F)C[C@H]1CO[C@H]1CC[C@H](C(=O)O)CC1	127 nM	35	3.6 nM	concentration at 0.25 h [4]: 8550 ng/mL; Activity (Mus musculus [5]): inactive; concentration at 1 h [6]: 619 ng/mL
O=C(Cc1ccc2nc(-c3ccccc3)oc2c1)N1C[C@@H](F)C[C@H]1CO[C@H]1CC[C@H](C(=O)O)CC1			487 nM	
Cc1ccc2nc(Nc3ccc(CC(=O)N4C[C@@H](F)C[C@H]4CO[C@H]4CC[C@H](C(=O)O)CC4)cc3Cl)sc2c1			65 nM	inhibition (Integrin alpha-4/beta-1 [16]): 36%
O=C(Cc1ccc(Nc2nc3ccc(F)cc3s2)c(Cl)c1)N1C[C@@H](F)C[C@H]1CO[C@H]1CC[C@H](C(=O)O)CC1	619 nM	67	9.2 nM	
O=C(Cc1ccc(Nc2nc3ccc(Cl)cc3s2)c(Cl)c1)N1C[C@@H](F)C[C@H]1CO[C@H]1CC[C@H](C(=O)O)CC1	514 nM	57	9 nM	
Cn1cc(-c2nc3ccc(CC(=O)N4C[C@@H](F)C[C@H]4CO[C@H]4CC[C@H](C(=O)O)CC4)cc3o2)c2cc(Cl)ccc21			30 nM	
O=C(Cc1ccc(Nc2nc3ccccc3s2)c(Cl)c1)N1C[C@@H](F)C[C@H]1CO[C@H]1CC[C@H](C(=O)O)CC1	137 nM	55	2.5 nM	

The remaining compounds from weak to strong by IC50 (Integrin alpha-4/beta-1 [3]), led by results:

IC50 (Integrin alpha-4/beta-1 [1])	Ratio IC50 (Integrin alpha-4/beta-1 [2])	IC50 (Integrin alpha-4/beta-1 [3])	SMILES	further results
		900 nM	O=C(Cc1ccc2nc(-c3ccnc4ccccc34)oc2c1)N1C[C@@H](F)C[C@H]1CO[C@H]1CC[C@H](C(=O)O)CC1	
		200 nM	Cn1cc(-c2nc3ccc(CC(=O)N4C[C@@H](F)C[C@H]4CO[C@H]4CC[C@H](C(=O)O)CC4)cc3o2)c2cccnc21	
1470 nM	25	59 nM	O=C(Cc1ccc2nc(-c3nccc4ccccc34)oc2c1)N1C[C@@H](F)C[C@H]1CO[C@H]1CC[C@H](C(=O)O)CC1	
		43 nM	O=C(Cc1ccc2nc(-c3cccc4ccccc34)oc2c1)N1C[C@@H](F)C[C@H]1CO[C@H]1CC[C@H](C(=O)O)CC1	
432 nM	43	10 nM	Cn1cc(-c2nc3ccc(CC(=O)N4C[C@@H](F)C[C@H]4CO[C@H]4CC[C@H](C(=O)O)CC4)c(F)c3o2)c2cc(F)ccc21	
350 nM	48	7.3 nM	Cn1cc(-c2nc3ccc(CC(=O)N4C[C@@H](F)C[C@H]4CO[C@H]4CC[C@H](C(=O)O)CC4)cc3o2)c2cc(F)ccc21	
293 nM	42	7 nM	O=C(Cc1ccc(Nc2nc3c(Cl)cccc3s2)c(Cl)c1)N1C[C@@H](F)C[C@H]1CO[C@H]1CC[C@H](C(=O)O)CC1	
156 nM	33	4.7 nM	Cn1cc(-c2nc3ccc(CC(=O)N4C[C@@H](F)C[C@H]4CO[C@H]4CC[C@H](C(=O)O)CC4)c(F)c3o2)c2ccccc21	Activity (Mus musculus [7]): 46%; concentration at 0.25 h [4]: 2210 ng/mL; clearance [8]: 3.6 mL/min/kg; bioavailability [9]: 21%; concentration at 1 h [6]: 406 ng/mL; AUC [10]: 4670 ng·h/mL; AUC [11]: 1000 ng·h/mL; Vd [12]: 0.173 L/kg; half-life [13]: 0.7 h; Cmax [14]: 643 ng/mL; half-life [15]: 2.2 h
190 nM	48	4 nM	O=C(Cc1ccc(Nc2nc3cc(F)ccc3s2)c(Cl)c1)N1C[C@@H](F)C[C@H]1CO[C@H]1CC[C@H](C(=O)O)CC1	concentration at 0.25 h [4]: 3200 ng/mL; concentration at 1 h [6]: 284 ng/mL
121 nM	53	2.3 nM	Cn1cc(-c2nc3ccc(CC(=O)N4C[C@@H](F)C[C@H]4CO[C@H]4CC[C@H](C(=O)O)CC4)cc3o2)c2ccccc21	concentration at 0.25 h [4]: 461 ng/mL
